From ChEMBL document CHEMBL1154334, “Effect of the structure of adenosine mimic of bisubstrate-analog inhibitors on their activity towards basophilic protein kinases” (Bioorg Med Chem Lett, 2009)
Where a SMILES comes first, the peptide text is derived from it. [ ]: non-standard residue; d: D form. The star is where a group is joined. X1 = Nc1nccc(-c2ccc(C(=O)*)s2)n1; Ahx = NCCCCCC(=O)O

Columns and labels:
[1] = molecular target: Serine/threonine-protein kinase pim-1 (Homo sapiens) (UniProt P11309); test: Inhibition of PIM1 at 100 nM relative to control
Procedure, shortened: (§1)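 Kinase panel screen with inhibitor at 100 nM and ATP at about the Km of each kinase. Activity is given as percent inhibition relative to control incubations with the inhibitor omitted. Values are means of duplicate determinations, with the spread reported as the difference between duplicates.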

[2] = molecular target: RAC-beta serine/threonine-protein kinase (Homo sapiens) (UniProt P31751); test: Inhibition of PKBbeta at 100 nM relative to control; procedure, shortened: as §1
[3] = molecular target: Calcium/calmodulin-dependent protein kinase type II subunit beta (Homo sapiens) (UniProt Q13554); test: Inhibition of CaMK2beta at 100 nM relative to control; procedure, shortened: as §1
[4] = molecular target: Ribosomal protein S6 kinase alpha-2 (Homo sapiens) (UniProt Q15349); test: Inhibition of RSK3 at 100 nM relative to control
Procedure, shortened: (§2)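 Kinase panel screen with the inhibitor at 100 nM and ATP at a concentration of about Km for each kinase. Activity was expressed as percent inhibition relative to control incubations that lacked inhibitor. Values are means of duplicate determinations, and the difference between the duplicates is also reported.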

[5] = molecular target: Serine/threonine-protein kinase PAK 3 (Homo sapiens) (UniProt O75914); test: Inhibition of PAK3 at 100 nM relative to control; procedure, shortened: as §1
[6] = molecular target: Serine/threonine-protein kinase PAK 4 (Homo sapiens) (UniProt O96013); test: Inhibition of PAK4 at 100 nM relative to control; procedure, shortened: as §1
[7] = molecular target: Protein kinase C epsilon type (Homo sapiens) (UniProt Q02156); test: Inhibition of PKCepsilon at 100 nM relative to control; procedure, shortened: as §1
[8] = molecular target: Serine/threonine-protein kinase Sgk1 (Homo sapiens) (UniProt O00141); test: Inhibition of SGK1 at 100 nM relative to control; procedure, shortened: as §2
[9] = molecular target: Ribosomal protein S6 kinase alpha-5 (Homo sapiens) (UniProt O75582); test: Inhibition of MSK1 at 100 nM relative to control; procedure, shortened: as §1
[10] = molecular target: Ribosomal protein S6 kinase beta-1 (Homo sapiens) (UniProt P23443); test: Inhibition of p70S6 at 100 nM relative to control; procedure, shortened: as §2
[11] = molecular target: Ribosomal protein S6 kinase alpha-4 (Homo sapiens) (UniProt O75676); test: Inhibition of MSK2 at 100 nM relative to control; procedure, shortened: as §1
[12] = molecular target: Serine/threonine-protein kinase Chk2 (Homo sapiens) (UniProt O96017); test: Inhibition of CHK2 at 100 nM relative to control; procedure, shortened: as §1
[13] = molecular target: cGMP-dependent protein kinase 2 (Homo sapiens) (UniProt Q13237); test: Inhibition of PKG2 at 100 nM relative to control; procedure, shortened: as §1
[14] = molecular target: Protein kinase C zeta type (Homo sapiens) (UniProt Q05513); test: Inhibition of PKCzeta at 100 nM relative to control; procedure, shortened: as §1
[15] = molecular target: Serine/threonine-protein kinase pim-2 (Homo sapiens) (UniProt Q9P1W9); test: Inhibition of PIM2 at 100 nM relative to control; procedure, shortened: as §1
[16] = molecular target: Cyclin-dependent kinase 2/cyclin A (Homo sapiens) (UniProt P24941+P20248+P78396); test: Inhibition of CDK2/cyclin A at 100 nM relative to control; format: protein-complex assay; procedure, shortened: as §1
[17] = molecular target: AMP-activated protein kinase (AMPK) alpha-1/beta-1/gamma-1 (Homo sapiens) (UniProt P54619+Q9Y478+Q13131); test: Inhibition of AMPK alpha-1/beta-1/gamma-1 at 100 nM relative to control; format: protein-complex assay; procedure, shortened: as §1
[18] = molecular target: Serine/threonine-protein kinase D1 (Homo sapiens) (UniProt Q15139); test: Inhibition of PKCmu at 100 nM relative to control; procedure, shortened: as §1
[19] = molecular target: Protein kinase C eta type (Homo sapiens) (UniProt P24723); test: Inhibition of PKCeta at 100 nM relative to control; procedure, shortened: as §1
[20] = molecular target: Serine/threonine-protein kinase Chk1 (Homo sapiens) (UniProt O14757); test: Inhibition of CHK1 at 100 nM relative to control; procedure, shortened: as §1
[21] = molecular target: Protein kinase C delta type (Homo sapiens) (UniProt Q05655); test: Inhibition of PKCdelta at 100 nM relative to control; procedure, shortened: as §1
[22] = molecular target: Protein kinase C beta type (Homo sapiens) (UniProt P05771); test: Inhibition of PKCbeta2 at 100 nM relative to control; procedure, shortened: as §1
[23] = molecular target: Protein kinase C theta type (Homo sapiens) (UniProt Q04759); test: Inhibition of PKCtheta at 100 nM relative to control; procedure, shortened: as §1
[24] = molecular target: Serine/threonine-protein kinase D3 (Homo sapiens) (UniProt O94806); test: Inhibition of PKD3 at 100 nM relative to control; procedure, shortened: as §1
[25] = molecular target: Serine/threonine-protein kinase Sgk2 (Homo sapiens) (UniProt Q9HBY8); test: Inhibition of SGK2 at 100 nM relative to control; procedure, shortened: as §2
[26] = molecular target: Serine/threonine-protein kinase PAK 6 (Homo sapiens) (UniProt Q9NQU5); test: Inhibition of PAK6 at 100 nM relative to control; procedure, shortened: as §1
[27] = molecular target: Calcium/calmodulin-dependent protein kinase type 1D (Homo sapiens) (UniProt Q8IU85); test: Inhibition of CaMK 1delta at 100 nM relative to control; procedure, shortened: as §1
[28] = molecular target: Glycogen synthase kinase-3 alpha (Homo sapiens) (UniProt P49840); test: Inhibition of GSK3alpha at 100 nM relative to control; procedure, shortened: as §1
[29] = molecular target: Ribosomal protein S6 kinase alpha-3 (Homo sapiens) (UniProt P51812); test: Inhibition of RSK2 at 100 nM relative to control; procedure, shortened: as §1
[30] = molecular target: 3-phosphoinositide-dependent protein kinase 1 (Homo sapiens) (UniProt O15530); test: Inhibition of PDK1 at 100 nM relative to control
[31] = molecular target: T1, cAMP-dependent protein kinase catalytic subunit alpha (Homo sapiens, UniProt P17612); test: Inhibition of PKA Calpha at 100 nM relative to control; procedure, shortened: as §1
[32] = molecular target: Aurora kinase A (Homo sapiens) (UniProt O14965); test: Inhibition of Aurora A at 100 nM relative to control; procedure, shortened: as §1
[33] = molecular target: RAC-alpha serine/threonine-protein kinase (Homo sapiens) (UniProt P31749); test: Inhibition of PKBalpha at 100 nM relative to control; procedure, shortened: as §1
[34] = molecular target: Protein kinase C beta type (Homo sapiens) (UniProt P05771); test: Inhibition of PKCbeta1 at 100 nM relative to control; procedure, shortened: as §1
[35] = molecular target: Protein kinase C iota type (Homo sapiens) (UniProt P41743); test: Inhibition of PKCiota at 100 nM relative to control; procedure, shortened: as §1
[36] = molecular target: T2, Rho-associated protein kinase 2 (Homo sapiens, UniProt O75116); test: Inhibition of ROCK2 at 100 nM relative to control; procedure, shortened: as §1
Target sequence in this assay (O75116 whole entry, looked up): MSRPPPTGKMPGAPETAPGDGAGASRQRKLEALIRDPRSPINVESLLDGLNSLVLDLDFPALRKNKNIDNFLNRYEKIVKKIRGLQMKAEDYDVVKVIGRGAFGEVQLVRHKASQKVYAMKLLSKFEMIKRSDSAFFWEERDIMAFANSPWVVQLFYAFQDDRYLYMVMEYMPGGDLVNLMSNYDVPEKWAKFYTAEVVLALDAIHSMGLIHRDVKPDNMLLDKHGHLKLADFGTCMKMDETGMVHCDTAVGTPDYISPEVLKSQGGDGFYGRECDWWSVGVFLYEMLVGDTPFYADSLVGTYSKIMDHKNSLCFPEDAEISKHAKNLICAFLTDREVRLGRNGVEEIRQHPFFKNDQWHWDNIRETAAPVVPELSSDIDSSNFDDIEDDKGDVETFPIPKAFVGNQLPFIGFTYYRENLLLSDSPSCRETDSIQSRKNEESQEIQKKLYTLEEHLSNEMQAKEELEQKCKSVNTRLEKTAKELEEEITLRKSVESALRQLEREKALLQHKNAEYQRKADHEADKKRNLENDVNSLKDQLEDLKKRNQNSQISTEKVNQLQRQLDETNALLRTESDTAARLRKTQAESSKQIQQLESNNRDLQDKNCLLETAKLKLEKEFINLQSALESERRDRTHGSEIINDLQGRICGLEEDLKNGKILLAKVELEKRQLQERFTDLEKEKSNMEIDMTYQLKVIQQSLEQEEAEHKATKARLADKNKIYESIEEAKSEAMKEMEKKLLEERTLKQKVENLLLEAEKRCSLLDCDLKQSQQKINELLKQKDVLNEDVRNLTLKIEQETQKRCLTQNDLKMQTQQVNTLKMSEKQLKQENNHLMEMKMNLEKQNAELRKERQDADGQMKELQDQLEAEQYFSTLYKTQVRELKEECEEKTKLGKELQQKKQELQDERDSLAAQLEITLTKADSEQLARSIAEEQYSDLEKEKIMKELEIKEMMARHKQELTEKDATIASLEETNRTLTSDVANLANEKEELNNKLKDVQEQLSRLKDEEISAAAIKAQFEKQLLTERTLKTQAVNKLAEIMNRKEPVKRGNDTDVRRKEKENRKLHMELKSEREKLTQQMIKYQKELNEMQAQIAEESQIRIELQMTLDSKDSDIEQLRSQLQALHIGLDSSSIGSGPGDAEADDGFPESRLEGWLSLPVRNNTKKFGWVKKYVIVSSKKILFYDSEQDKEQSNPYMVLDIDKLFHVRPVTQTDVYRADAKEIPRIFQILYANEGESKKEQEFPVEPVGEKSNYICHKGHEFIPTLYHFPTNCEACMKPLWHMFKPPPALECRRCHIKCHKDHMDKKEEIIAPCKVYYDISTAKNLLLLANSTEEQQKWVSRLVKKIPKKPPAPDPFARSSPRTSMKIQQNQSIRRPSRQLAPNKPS

[37] = molecular target: Glycogen synthase kinase-3 beta (Homo sapiens) (UniProt P49841); test: Inhibition of GSK3-beta at 100 nM relative to control; procedure, shortened: as §1
[38] = molecular target: Proto-oncogene tyrosine-protein kinase Src (Homo sapiens) (UniProt P12931); test: Inhibition of SRC at 100 nM relative to control; procedure, shortened: as §2
[39] = molecular target: Protein kinase C alpha type (Homo sapiens) (UniProt P17252); test: Inhibition of PKCalpha at 100 nM relative to control; procedure, shortened: as §1
[40] = molecular target: Death-associated protein kinase 3 (Homo sapiens) (UniProt O43293); test: Inhibition of DAPK3 at 100 nM relative to control; procedure, shortened: as §1
[41] = molecular target: Rho-associated protein kinase 1 (Homo sapiens) (UniProt Q13464); test: Inhibition of ROCK1 at 100 nM relative to control; procedure, shortened: as §1
[42] = molecular target: Protein kinase C gamma type (Homo sapiens) (UniProt P05129); test: Inhibition of PKCgamma at 100 nM relative to control; procedure, shortened: as §1
[43] = molecular target: Serine/threonine-protein kinase D2 (Homo sapiens) (UniProt Q9BZL6); test: Inhibition of PKD2 at 100 nM relative to control; procedure, shortened: as §1
[44] = molecular target: Maternal embryonic leucine zipper kinase (Homo sapiens) (UniProt Q14680); test: Inhibition of MELK at 100 nM relative to control; procedure, shortened: as §1
[45] = molecular target: cAMP-dependent protein kinase catalytic subunit PRKX (Homo sapiens) (UniProt P51817); test: Inhibition of PRKX at 100 nM relative to control; procedure, shortened: as §1
[46] = molecular target: Calcium/calmodulin-dependent protein kinase type II subunit alpha (Homo sapiens) (UniProt Q9UQM7); test: Inhibition of CaMK2alpha at 100 nM relative to control; procedure, shortened: as §1
[47] = molecular target: Ribosomal protein S6 kinase alpha-1 (Homo sapiens) (UniProt Q15418); test: Inhibition of RSK1 at 100 nM relative to control; procedure, shortened: as §1
[48] = Inhibition of PKG1 at 100 nM relative to control; procedure, shortened: as §1
[49] = molecular target: T3, RAC-gamma serine/threonine-protein kinase (Homo sapiens, UniProt Q9Y243); test: Inhibition of PKBgamma at 100 nM relative to control; procedure, shortened: as §1
[50] = molecular target: T2, Rho-associated protein kinase 2; test: Displacement of ARC583 from ROCK2
Target sequence in this assay (O75116 whole entry): as the sequence (O75116 whole entry, looked up) above

[51] = molecular target: T3, RAC-gamma serine/threonine-protein kinase; test: Inhibition of PKBgamma in presence of 100 uM ATP
Procedure, shortened: (§3)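 Kinetic phosphorylation assays with PKA catalytic subunit (PKAc) or PKB catalytic subunit (PKBc) at fixed ATP. ATP Km values taken as 20 for PKAc and 100 for PKBc.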

[52] = molecular target: T1, cAMP-dependent protein kinase catalytic subunit alpha; test: Inhibition of PKACalpha in presence of 100 uM ATP; conditions: read-out: IC50; procedure, shortened: as §3

T3 sequence (Q9Y243 whole entry): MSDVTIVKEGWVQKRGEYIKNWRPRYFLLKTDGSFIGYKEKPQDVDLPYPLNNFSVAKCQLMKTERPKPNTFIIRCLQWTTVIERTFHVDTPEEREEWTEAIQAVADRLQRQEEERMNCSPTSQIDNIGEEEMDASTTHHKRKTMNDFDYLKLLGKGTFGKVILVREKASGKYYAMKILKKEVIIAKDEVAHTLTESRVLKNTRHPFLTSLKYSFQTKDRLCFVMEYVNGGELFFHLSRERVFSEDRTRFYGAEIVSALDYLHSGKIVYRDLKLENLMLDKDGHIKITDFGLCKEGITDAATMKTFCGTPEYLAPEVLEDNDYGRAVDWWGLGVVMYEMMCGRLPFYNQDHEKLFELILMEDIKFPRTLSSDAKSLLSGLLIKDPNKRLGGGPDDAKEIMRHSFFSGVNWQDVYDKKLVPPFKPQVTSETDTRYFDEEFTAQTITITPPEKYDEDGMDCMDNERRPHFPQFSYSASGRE
Sequence of Protein kinase C beta type (Homo sapiens) (P05771 2-671 limits assumed): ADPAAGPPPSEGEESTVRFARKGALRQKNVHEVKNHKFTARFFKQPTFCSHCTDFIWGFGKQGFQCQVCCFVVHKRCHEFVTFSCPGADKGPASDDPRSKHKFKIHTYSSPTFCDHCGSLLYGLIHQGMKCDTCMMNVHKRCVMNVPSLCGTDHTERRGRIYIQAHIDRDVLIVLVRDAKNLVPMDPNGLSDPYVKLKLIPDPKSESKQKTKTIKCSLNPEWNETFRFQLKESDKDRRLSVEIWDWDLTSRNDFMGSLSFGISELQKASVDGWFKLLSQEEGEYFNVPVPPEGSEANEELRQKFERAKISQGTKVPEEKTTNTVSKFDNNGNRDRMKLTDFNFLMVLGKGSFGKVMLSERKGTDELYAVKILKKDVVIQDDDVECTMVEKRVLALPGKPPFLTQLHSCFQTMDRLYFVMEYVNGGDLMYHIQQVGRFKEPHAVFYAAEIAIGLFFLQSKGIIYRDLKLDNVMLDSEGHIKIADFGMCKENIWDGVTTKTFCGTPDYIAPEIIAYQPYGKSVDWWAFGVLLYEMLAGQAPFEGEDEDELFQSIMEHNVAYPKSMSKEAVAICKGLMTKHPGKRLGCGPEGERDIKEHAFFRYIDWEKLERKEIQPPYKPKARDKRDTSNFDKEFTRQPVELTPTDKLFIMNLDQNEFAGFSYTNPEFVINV
Sequence of Serine/threonine-protein kinase pim-1 (Homo sapiens) (P11309 whole entry, looked up): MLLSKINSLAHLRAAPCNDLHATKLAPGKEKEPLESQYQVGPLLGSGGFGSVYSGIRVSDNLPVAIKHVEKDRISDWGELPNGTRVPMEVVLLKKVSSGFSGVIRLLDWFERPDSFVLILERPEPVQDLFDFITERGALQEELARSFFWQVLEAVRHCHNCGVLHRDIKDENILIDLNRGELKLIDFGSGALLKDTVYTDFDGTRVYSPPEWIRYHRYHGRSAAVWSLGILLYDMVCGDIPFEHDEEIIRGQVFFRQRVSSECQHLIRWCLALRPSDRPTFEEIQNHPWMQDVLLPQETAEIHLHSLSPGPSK
Sequence of Serine/threonine-protein kinase PAK 3 (Homo sapiens) (O75914 whole entry, looked up): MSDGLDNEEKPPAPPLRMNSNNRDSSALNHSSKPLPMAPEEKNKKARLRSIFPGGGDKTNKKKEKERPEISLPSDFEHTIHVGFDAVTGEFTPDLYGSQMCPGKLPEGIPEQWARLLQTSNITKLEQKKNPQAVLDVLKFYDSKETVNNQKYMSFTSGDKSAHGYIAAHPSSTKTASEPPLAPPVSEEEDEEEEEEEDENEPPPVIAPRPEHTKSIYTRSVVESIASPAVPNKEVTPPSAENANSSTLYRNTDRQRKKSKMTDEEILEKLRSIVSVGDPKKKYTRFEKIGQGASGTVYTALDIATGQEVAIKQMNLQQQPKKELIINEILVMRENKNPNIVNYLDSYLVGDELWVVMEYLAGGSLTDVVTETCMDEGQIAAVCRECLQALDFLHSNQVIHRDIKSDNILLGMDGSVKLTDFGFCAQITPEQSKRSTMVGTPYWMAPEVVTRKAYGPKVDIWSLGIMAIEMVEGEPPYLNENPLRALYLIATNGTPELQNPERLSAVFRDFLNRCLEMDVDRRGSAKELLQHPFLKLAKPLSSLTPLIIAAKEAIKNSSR
Sequence of Ribosomal protein S6 kinase alpha-2 (Homo sapiens) (Q15349 whole entry): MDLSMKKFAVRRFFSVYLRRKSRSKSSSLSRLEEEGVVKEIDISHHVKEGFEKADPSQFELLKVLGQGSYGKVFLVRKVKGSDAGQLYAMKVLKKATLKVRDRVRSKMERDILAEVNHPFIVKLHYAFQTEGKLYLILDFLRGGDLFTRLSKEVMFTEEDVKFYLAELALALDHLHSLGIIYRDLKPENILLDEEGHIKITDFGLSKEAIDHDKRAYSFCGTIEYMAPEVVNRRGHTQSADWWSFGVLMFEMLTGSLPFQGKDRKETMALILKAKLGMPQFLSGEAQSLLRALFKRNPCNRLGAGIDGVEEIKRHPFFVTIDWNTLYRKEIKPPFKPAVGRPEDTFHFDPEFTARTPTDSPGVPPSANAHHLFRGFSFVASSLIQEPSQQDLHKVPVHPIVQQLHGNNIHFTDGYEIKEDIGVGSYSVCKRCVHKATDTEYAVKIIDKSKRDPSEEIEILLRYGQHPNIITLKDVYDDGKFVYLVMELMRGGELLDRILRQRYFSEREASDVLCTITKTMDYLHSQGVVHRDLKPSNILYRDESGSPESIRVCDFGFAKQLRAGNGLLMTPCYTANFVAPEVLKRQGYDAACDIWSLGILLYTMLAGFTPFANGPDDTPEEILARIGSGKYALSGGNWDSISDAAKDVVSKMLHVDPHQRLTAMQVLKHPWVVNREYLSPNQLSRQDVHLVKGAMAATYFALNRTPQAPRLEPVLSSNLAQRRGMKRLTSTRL
Sequence of Glycogen synthase kinase-3 alpha (Homo sapiens) (P49840 2-483 limits assumed): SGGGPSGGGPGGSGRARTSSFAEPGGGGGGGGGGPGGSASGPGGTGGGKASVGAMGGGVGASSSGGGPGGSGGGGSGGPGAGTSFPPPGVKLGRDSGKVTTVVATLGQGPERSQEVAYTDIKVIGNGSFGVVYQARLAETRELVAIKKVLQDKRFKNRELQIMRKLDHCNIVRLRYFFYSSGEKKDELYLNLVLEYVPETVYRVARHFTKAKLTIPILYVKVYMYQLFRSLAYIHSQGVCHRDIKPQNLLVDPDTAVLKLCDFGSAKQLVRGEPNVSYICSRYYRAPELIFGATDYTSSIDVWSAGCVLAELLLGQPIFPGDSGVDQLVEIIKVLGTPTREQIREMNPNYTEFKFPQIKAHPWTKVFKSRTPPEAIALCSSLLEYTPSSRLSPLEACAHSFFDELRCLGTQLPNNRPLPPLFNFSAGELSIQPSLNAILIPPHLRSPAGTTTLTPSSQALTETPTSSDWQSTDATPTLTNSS
Sequence of Serine/threonine-protein kinase pim-2 (Homo sapiens) (Q9P1W9 whole entry, looked up): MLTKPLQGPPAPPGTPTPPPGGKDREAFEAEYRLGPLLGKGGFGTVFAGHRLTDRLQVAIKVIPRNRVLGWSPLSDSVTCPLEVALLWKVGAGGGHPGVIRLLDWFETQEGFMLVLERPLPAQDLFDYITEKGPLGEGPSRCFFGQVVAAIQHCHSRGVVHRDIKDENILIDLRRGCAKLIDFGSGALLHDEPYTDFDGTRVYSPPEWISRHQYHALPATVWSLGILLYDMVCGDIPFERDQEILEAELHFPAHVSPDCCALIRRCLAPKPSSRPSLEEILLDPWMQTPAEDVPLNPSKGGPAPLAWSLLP

In the case of `N=C(N)NCCC[C@@H](NC(=O)[C@@H](CCCNC(=N)N)NC(=O)[C@@H](CCCNC(=N)N)NC(=O)[C@@H](CCCNC(=N)N)NC(=O)[C@@H](CCCNC(=N)N)NC(=O)[C@@H](CCCNC(=N)N)NC(=O)CCCCCNC(=O)[C@@H](CCCCN)NC(=O)CCCCCNC(=O)c1ccc(-c2ccnc(N)n2)s1)C(N)=O` ({X1-Ahx}-[dK][Ahx][dR][dR][dR][dR][dR][dR]-NH2), the inhibition [1] is reported as 97%, the inhibition [2] is reported as 80% and the inhibition [3] is reported as 22%. The inhibition [4] was 97%, the inhibition [5] was 69% and the inhibition [6] was 21%. It also gave an inhibition [7] of 103%, an inhibition [8] of 97% and an inhibition [9] of 112%. For the same compound, the inhibition [10] was 99%, the inhibition [11] was 112% and the inhibition [12] was 33%. The inhibition [13] was 78%, the inhibition [14] was 38% and the inhibition [15] was 95%. It also gave an inhibition [16] of 6%, an inhibition [17] of 41% and an inhibition [18] of 93%. It also gave an inhibition [19] of 106%, an inhibition [20] of 82% and an inhibition [21] of 97%. For the same compound, the inhibition [22] was 104%, the inhibition [23] was 91% and the inhibition [24] was 90%. The inhibition [25] was 91%, the inhibition [26] was 70% and the inhibition [27] was 25%. For the same compound, the inhibition [28] was 8%, the inhibition [29] was 103% and the inhibition [30] was 65%. For the same compound, the inhibition [31] was 104%, the inhibition [32] was 46% and the inhibition [33] was 97%. For the same compound, the inhibition [34] was 100%, the inhibition [35] was 24% and the inhibition [36] was 106%. The inhibition [37] was 4%, the inhibition [38] was 26% and the inhibition [39] was 92%. For the same compound, the inhibition [40] was 44%, the inhibition [41] was 106% and the inhibition [42] was 108%. It also gave an inhibition [43] of 79%, an inhibition [44] of 83% and an inhibition [45] of 106%. For the same compound, the inhibition [46] was 10%, the inhibition [47] was 97% and the inhibition [48] was 105%. It also gave an inhibition [49] of 100%.
`NCCCC[C@@H](NC(=O)CCCCCNC(=O)c1ccc(C(N)=O)cc1)C(=O)NCCCCCC(=O)N[C@H](CCCN=C(N)N)C(=O)N[C@H](CCCN=C(N)N)C(N)=O` showed a Kd [50] of 0.177 µM, an IC50 [51] of 28 µM and an IC50 [52] of 23 µM.
Work on `NCCCC[C@@H](NC(=O)CCCCCNC(=O)c1ccc(-c2ccnc(N)n2)s1)C(=O)NCCCCCC(=O)N[C@H](CCCN=C(N)N)C(=O)N[C@H](CCCN=C(N)N)C(=O)N[C@H](CCCN=C(N)N)C(=O)N[C@H](CCCN=C(N)N)C(=O)N[C@H](CCCN=C(N)N)C(=O)N[C@H](CCCN=C(N)N)C(N)=O` ({X1-Ahx}-[dK][Ahx][dR][dR][dR][dR][dR][dR]-NH2) yielded an IC50 [51] of 0.012 µM.
